Source: publication PMC7709506 (ESMO Open, 2020)
Entries after “also recorded” stand apart in the source; their conditions may differ.

Assay: Safety and tolerability
Assay type: in vivo, human
Method in brief: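 Open-label multicentre phase I/IIa trial in adults with advanced or metastatic solid tumours. Part 1 used 3+3 oral capsule escalation at 50–800 mg/day to define DLT and MTD. Part 2 gave tablets. Treatment continued until progression, intolerable AE or study end, with dose decisions by a safety monitoring board. AEs of special interest were monitored. The safety population was all dosed patients, summarised by dose level.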

Compound: Cn1cc(-c2ccc3c(c2)ncn3-c2cc(NS(=O)(=O)C3CC3)cc(-c3ccc(F)cc3F)c2)cn1 [ODM-203]
- Decreased appetite (capsule 600 mg (n=30)): 9 (30.0) n (%)
- Diarrhoea (capsule 600 mg (n=30)): 17 (56.7) n (%)
- Dry mouth (capsule 600 mg (n=30)): 14 (46.7) n (%)
- Dry skin (capsule 600 mg (n=30)): 1 (3.3) n (%)
- Dysgeusia (capsule 600 mg (n=30)): 5 (16.7) n (%)
- Epistaxis (capsule 600 mg (n=30)): 8 (26.7) n (%)
- Fatigue (capsule 600 mg (n=30)): 10 (33.3) n (%)
- Hyperbilirubinaemia (capsule 600 mg (n=30)): 10 (33.3) n (%)
- Hyperphosphataemia (capsule 600 mg (n=30)): 6 (20.0) n (%)
- Hypertension (capsule 600 mg (n=30)): 5 (16.7) n (%)
- Jaundice (capsule 600 mg (n=30)): 10 (33.3) n (%)
- Mucosal inflammation (capsule 600 mg (n=30)): 1 (3.3) n (%)
- Myalgia (capsule 600 mg (n=30)): 4 (13.3) n (%)
- Nasal dryness (capsule 600 mg (n=30)): 5 (16.7) n (%)
- Nausea (capsule 600 mg (n=30)): 4 (13.3) n (%)
- Onycholysis (capsule 600 mg (n=30)): 6 (20.0) n (%)
- Palmar-plantar eryrthodysaestesia (capsule 600 mg (n=30)): 11 (36.7) n (%)
- Related AE (capsule 600 mg (n=30)): 30 (100) n (%)
- Related SAEs (capsule 600 mg (n=30)): 8 (26.7) n (%)
- Stomatitis (capsule 600 mg (n=30)): 11 (36.7) n (%)
- Vomiting (capsule 600 mg (n=30)): 2 (6.7) n (%)
- Weight decreased (capsule 600 mg (n=30)): 10 (33.3) n (%)
- patients with a DLT (punctate keratitis) (capsule 800 mg): 1 patient
- AE leading to death (capsule 800 mg (n=7)): 0 n (%)
- AE leading to discontinuation (capsule 800 mg (n=7)): 3 (42.9) n (%)
- AE leading to dose reduction (capsule 800 mg (n=7)): 0 n (%)
- AE leading to treatment interruption (capsule 800 mg (n=7)): 5 (71.4) n (%)
- Alopecia (capsule 800 mg (n=7)): 5 (71.4) n (%)
- Any AE (capsule 800 mg (n=7)): 7 (100) n (%)
- Arthralgia (capsule 800 mg (n=7)): 4 (57.1) n (%)
- Asthenia (capsule 800 mg (n=7)): 2 (28.6) n (%)
- Blood bilirubin increased (capsule 800 mg (n=7)): 3 (42.9) n (%)
- Conjugated bilirubin increased (capsule 800 mg (n=7)): 0 n (%)
- Decreased appetite (capsule 800 mg (n=7)): 1 (14.3) n (%)
- Diarrhoea (capsule 800 mg (n=7)): 4 (57.1) n (%)
- Dry skin (capsule 800 mg (n=7)): 1 (14.3) n (%)
- Dysgeusia (capsule 800 mg (n=7)): 1 (14.3) n (%)
- Epistaxis (capsule 800 mg (n=7)): 3 (42.9) n (%)
- Fatigue (capsule 800 mg (n=7)): 2 (28.6) n (%)
- Hyperbilirubinaemia (capsule 800 mg (n=7)): 4 (57.1) n (%)
- Hyperphosphataemia (capsule 800 mg (n=7)): 3 (42.9) n (%)
- Hypertension (capsule 800 mg (n=7)): 0 n (%)
- Jaundice (capsule 800 mg (n=7)): 2 (28.6) n (%)
- Mucosal inflammation (capsule 800 mg (n=7)): 0 n (%)
- Myalgia (capsule 800 mg (n=7)): 2 (28.6) n (%)
- Nasal dryness (capsule 800 mg (n=7)): 0 n (%)
- Nausea (capsule 800 mg (n=7)): 0 n (%)
- Onycholysis (capsule 800 mg (n=7)): 2 (28.6) n (%)
- Palmar-plantar eryrthodysaestesia (capsule 800 mg (n=7)): 1 (14.3) n (%)
- Related AE (capsule 800 mg (n=7)): 7 (100) n (%)
- Related SAEs (capsule 800 mg (n=7)): 1 (14.3) n (%)
- Stomatitis (capsule 800 mg (n=7)): 4 (57.1) n (%)
- Vomiting (capsule 800 mg (n=7)): 0 n (%)
- Weight decreased (capsule 800 mg (n=7)): 1 (14.3) n (%)
- maximum tolerated dose (MTD) (capsule, up to 800 mg once daily): not established; also recorded: not reached
- arthralgia grade 3 events (in vivo): two
- hypertension considered related to study treatment (in vivo): 14 patients
- hypertension events of grade 3 or higher (in vivo): three
- myalgia grade 3 (in vivo): two
- increased alanine transaminase levels (of 30 patients treated with 400 mg/day): three
- Hypertension (patients): 19%
- Myalgia (patients): 16.7%
- back pain (patients): 11.9%
- grade 3 hypertension (patients): 3.6%
- ocular events (patients): 19.0%
- AEs leading to dose reductions (patients, N=84): 10.7%
- AEs leading to treatment interruption (patients, N=84): 72.6%
- bilirubin increase-related events (patients, N=84): 75%
- diarrhoea (AE related to treatment) (patients, N=84): 50%
- dry mouth (AE related to treatment) (patients, N=84): 34.5%
- events resulting in treatment discontinuation (patients, N=84): 35.7%
- palmar-plantar eryrthrodysesthesia (AE related to treatment) (patients, N=84): 35.7%
- stomatitis (AE related to treatment) (patients, N=84): 40.5%
- AEs considered related to the treatment (share of AEs, all doses): 70.4%
- AEs grade 1 or 2 in severity (share of AEs, all doses): 89.2%
- AE leading to death (tablet 200 mg (n=3)): 0 n (%)
- AE leading to discontinuation (tablet 200 mg (n=3)): 0 n (%)
- AE leading to dose reduction (tablet 200 mg (n=3)): 0 n (%)
- AE leading to treatment interruption (tablet 200 mg (n=3)): 0 n (%)
- Alopecia (tablet 200 mg (n=3)): 1 (33.3) n (%)
- Any AE (tablet 200 mg (n=3)): 3 (100) n (%)
- Arthralgia (tablet 200 mg (n=3)): 1 (33.3) n (%)
- Asthenia (tablet 200 mg (n=3)): 0 n (%)
- Blood bilirubin increased (tablet 200 mg (n=3)): 2 (66.7) n (%)
- Conjugated bilirubin increased (tablet 200 mg (n=3)): 0 n (%)
- Decreased appetite (tablet 200 mg (n=3)): 1 (33.3) n (%)
- Diarrhoea (tablet 200 mg (n=3)): 0 n (%)
- Dry mouth (tablet 200 mg (n=3)): 1 (33.3) n (%)
- Dry skin (tablet 200 mg (n=3)): 0 n (%)
- Dysgeusia (tablet 200 mg (n=3)): 1 (33.3) n (%)
- Epistaxis (tablet 200 mg (n=3)): 0 n (%)
- Fatigue (tablet 200 mg (n=3)): 1 (33.3) n (%)
- Hyperbilirubinaemia (tablet 200 mg (n=3)): 0 n (%)
- Hyperphosphataemia (tablet 200 mg (n=3)): 0 n (%)
- Hypertension (tablet 200 mg (n=3)): 1 (33.3) n (%)
- Jaundice (tablet 200 mg (n=3)): 0 n (%)
- Mucosal inflammation (tablet 200 mg (n=3)): 0 n (%)
- Myalgia (tablet 200 mg (n=3)): 1 (33.3) n (%)
- Nasal dryness (tablet 200 mg (n=3)): 0 n (%)
- Nausea (tablet 200 mg (n=3)): 0 n (%)
- Onycholysis (tablet 200 mg (n=3)): 0 n (%)
- Palmar-plantar eryrthodysaestesia (tablet 200 mg (n=3)): 0 n (%)
- Related AE (tablet 200 mg (n=3)): 3 (100) n (%)
- Related SAEs (tablet 200 mg (n=3)): 0 n (%)
- Stomatitis (tablet 200 mg (n=3)): 1 (33.3) n (%)
- Vomiting (tablet 200 mg (n=3)): 0 n (%)
- Weight decreased (tablet 200 mg (n=3)): 0 n (%)
- AE leading to death (tablet 300 mg (n=3)): 0 n (%)
- AE leading to discontinuation (tablet 300 mg (n=3)): 0 n (%)
- AE leading to dose reduction (tablet 300 mg (n=3)): 1 (33.3) n (%)
- AE leading to treatment interruption (tablet 300 mg (n=3)): 1 (33.3) n (%)
- Alopecia (tablet 300 mg (n=3)): 1 (33.3) n (%)
- Any AE (tablet 300 mg (n=3)): 3 (100) n (%)
- Arthralgia (tablet 300 mg (n=3)): 2 (66.7) n (%)
- Asthenia (tablet 300 mg (n=3)): 3 (100) n (%)
- Blood bilirubin increased (tablet 300 mg (n=3)): 0 n (%)
- Conjugated bilirubin increased (tablet 300 mg (n=3)): 1 (33.3) n (%)
- Decreased appetite (tablet 300 mg (n=3)): 2 (66.7) n (%)
- Diarrhoea (tablet 300 mg (n=3)): 1 (33.3) n (%)
- Dry mouth (tablet 300 mg (n=3)): 1 (33.3) n (%)
- Dry skin (tablet 300 mg (n=3)): 1 (33.3) n (%)
- Dysgeusia (tablet 300 mg (n=3)): 1 (33.3) n (%)
- Epistaxis (tablet 300 mg (n=3)): 1 (33.3) n (%)
- Fatigue (tablet 300 mg (n=3)): 0 n (%)
- Hyperbilirubinaemia (tablet 300 mg (n=3)): 1 (33.3) n (%)
- Hyperphosphataemia (tablet 300 mg (n=3)): 1 (33.3) n (%)
- Hypertension (tablet 300 mg (n=3)): 0 n (%)
- Jaundice (tablet 300 mg (n=3)): 1 (33.3) n (%)
- Mucosal inflammation (tablet 300 mg (n=3)): 1 (33.3) n (%)
- Myalgia (tablet 300 mg (n=3)): 0 n (%)
- Nasal dryness (tablet 300 mg (n=3)): 1 (33.3) n (%)
- Nausea (tablet 300 mg (n=3)): 0 n (%)
- Onycholysis (tablet 300 mg (n=3)): 0 n (%)
- Palmar-plantar eryrthodysaestesia (tablet 300 mg (n=3)): 1 (33.3) n (%)
- Related AE (tablet 300 mg (n=3)): 3 (100) n (%)
- Related SAEs (tablet 300 mg (n=3)): 1 (33.3) n (%)
- Stomatitis (tablet 300 mg (n=3)): 0 n (%)
- Vomiting (tablet 300 mg (n=3)): 1 (33.3) n (%)
- Weight decreased (tablet 300 mg (n=3)): 2 (66.7) n (%)
- AE leading to death (tablet 400 mg (n=30)): 5 (16.7) n (%)
- AE leading to discontinuation (tablet 400 mg (n=30)): 9 (30.0) n (%)
- AE leading to dose reduction (tablet 400 mg (n=30)): 6 (20.0) n (%)
- AE leading to treatment interruption (tablet 400 mg (n=30)): 28 (93.3) n (%)
- Alopecia (tablet 400 mg (n=30)): 10 (33.3) n (%)
- Any AE (tablet 400 mg (n=30)): 30 (100) n (%)
- Arthralgia (tablet 400 mg (n=30)): 9 (30.0) n (%)
- Asthenia (tablet 400 mg (n=30)): 10 (33.3) n (%)
- Blood bilirubin increased (tablet 400 mg (n=30)): 15 (50.0) n (%)
- Conjugated bilirubin increased (tablet 400 mg (n=30)): 7 (23.3) n (%)
- Decreased appetite (tablet 400 mg (n=30)): 11 (36.7) n (%)
- Diarrhoea (tablet 400 mg (n=30)): 19 (63.3) n (%)
- Dry mouth (tablet 400 mg (n=30)): 12 (40.0) n (%)
- Dry skin (tablet 400 mg (n=30)): 7 (23.3 n (%)
- Dysgeusia (tablet 400 mg (n=30)): 10 (33.3) n (%)
- Epistaxis (tablet 400 mg (n=30)): 14 (46.7) n (%)
- Fatigue (tablet 400 mg (n=30)): 9 (30.0) n (%)
- Hyperbilirubinaemia (tablet 400 mg (n=30)): 11 (36.7) n (%)
- Hyperphosphataemia (tablet 400 mg (n=30)): 8 (26.7) n (%)
- Hypertension (tablet 400 mg (n=30)): 8 (26.7) n (%)
- Jaundice (tablet 400 mg (n=30)): 11 (36.7) n (%)
- Mucosal inflammation (tablet 400 mg (n=30)): 7 (23.3) n (%)
- Myalgia (tablet 400 mg (n=30)): 3 (10.0) n (%)
- Nasal dryness (tablet 400 mg (n=30)): 6 (20.0) n (%)
- Nausea (tablet 400 mg (n=30)): 7 (23.3) n (%)
- Onycholysis (tablet 400 mg (n=30)): 3 (10.0) n (%)
- Palmar-plantar eryrthodysaestesia (tablet 400 mg (n=30)): 15 (50.0) n (%)
- Related AE (tablet 400 mg (n=30)): 29 (96.7) n (%)
- Related SAEs (tablet 400 mg (n=30)): 4 (13.3) n (%)
- Stomatitis (tablet 400 mg (n=30)): 17 (56.7) n (%)
- Vomiting (tablet 400 mg (n=30)): 5 (16.7) n (%)
- Weight decreased (tablet 400 mg (n=30)): 5 (16.7) n (%)
